Values after ≈ are worked out from the molar mass of the structure shown. Active and inactive are the calls of the source. The calls are words filed in the database; no cut-off is given here.
Key:
Type in all cases: functional
[1] = tested on: Escherichia coli; test: Antibacterial activity against Escherichia coli B-906 at 0.5% after 24 hrs by diffusion technique
[2] = tested on: Escherichia coli; test: Antibacterial activity against Escherichia coli B-906 at 0.1% after 24 hrs by diffusion technique
[3] = tested on: Staphylococcus aureus; test: Antibacterial activity against Staphylococcus aureus 209-P at 0.5% after 24 hrs by diffusion technique
[4] = tested on: Staphylococcus aureus; test: Antibacterial activity against Staphylococcus aureus 209-P at 0.1% after 24 hrs by diffusion technique
[5] = tested on: Mycobacterium; test: Antibacterial activity against Mycobacterium luteum b-917 at 0.5% after 24 hrs by diffusion technique
[6] = tested on: Mycobacterium; test: Antibacterial activity against Mycobacterium luteum b-917 at 0.1% after 24 hrs by diffusion technique
[7] = tested on: Yamadazyma tenuis; test: Antifungal activity against Candida tenuis VKM Y-70 at 0.5% after 48 to 72 hrs by diffusion technique
How it was run: (§1)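 Fungi. Disk diffusion: 10⁹ spores (cells)/1 mL inoculum. Incubated 48–72 h at 28–30 °C. Zone around disk measured, with a nystatin control disk. Serial dilution: compounds dissolved in DMSO and diluted into wort agar, then inoculated. Incubated at 30 °C for 24–72 h. MIC recorded.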

[8] = tested on: Yamadazyma tenuis; test: Antifungal activity against Candida tenuis VKM Y-70 at 0.1% after 48 to 72 hrs by diffusion technique; how it was run: as §1
[9] = tested on: Aspergillus niger; test: Antifungal activity against Aspergillus niger F-1119 at 0.5% after 48 to 72 hrs by diffusion technique; how it was run: as §1
[10] = tested on: Aspergillus niger; test: Antifungal activity against Aspergillus niger F-1119 at 0.1% after 48 to 72 hrs by diffusion technique; how it was run: as §1
[11] = tested on: Escherichia coli; test: Antibacterial activity against Escherichia coli B-906 after 24 to 72 hrs by serial dilution technique
[12] = tested on: Staphylococcus aureus; test: Antibacterial activity against Staphylococcus aureus 209-P after 24 to 72 hrs by serial dilution technique
[13] = tested on: Mycobacterium; test: Antibacterial activity against Mycobacterium luteum b-917 after 24 to 72 hrs by serial dilution technique
[14] = tested on: Yamadazyma tenuis; test: Antifungal activity against Candida tenuis VKM Y-70 after 24 to 72 hrs by serial dilution technique; how it was run: as §1
[15] = tested on: Aspergillus niger; test: Antifungal activity against Aspergillus niger F-1119 after 24 to 72 hrs by serial dilution technique; how it was run: as §1

Row | Compound | diameter of the inhibition zone (DIZ) [1] [mm] | diameter of the inhibition zone (DIZ) [2] [mm] | diameter of the inhibition zone (DIZ) [3] [mm] | diameter of the inhibition zone (DIZ) [4] [mm] | diameter of the inhibition zone (DIZ) [5] [mm] | diameter of the inhibition zone (DIZ) [6] [mm] | diameter of the inhibition zone (DIZ) [7] [mm] | diameter of the inhibition zone (DIZ) [8] [mm] | diameter of the inhibition zone (DIZ) [9] [mm] | diameter of the inhibition zone (DIZ) [10] [mm] | inhibition [11] | inhibition [12] | MIC [13] [µg/mL] | MIC [14] [µg/mL] | MIC [15] [µg/mL] | MIC [12] [µg/mL] | inhibition [13] | inhibition [15] | inhibition zone (IZ) [8] [mm] | inhibition [14]
1 | O=C1C(Sc2nc3ccc([N+](=O)[O-])cc3s2)=C(Sc2nc3ccc([N+](=O)[O-])cc3s2)C(=O)c2ccccc21 | 0 | 0 | 8 | 0 | 11.7 | 0 | 24 | 15 | 15 | 8 | inactive | inactive | 125 (≈ 216 µM) | 15.6 (≈ 27 µM) | 31.2 (≈ 53.9 µM) |  |  |  |  | 
2 | O=C1C(SCCCCO)=C(SCCCCO)C(=O)c2ccccc21 | 0 | 0 | 26 | 18 | 31 | 22 | 8 | 0 | 6 | 0 | inactive |  | 15.6 (≈ 42.6 µM) | 7.8 (≈ 21.3 µM) | 31.2 (≈ 85.1 µM) | 15.6 (≈ 42.6 µM) |  |  |  | 
3 | CCOC1=C(SCc2c(C)cc(C)cc2C)C(=O)c2ccccc2C1=O | 0 | 0 | 0 | 0 | 0 | 0 | 0 | 0 | 0 | 0 | inactive | inactive |  | 62.5 (≈ 171 µM) |  |  | inactive | inactive |  | 
4 | O=C1C(SCc2ccco2)=C(SCc2ccco2)C(=O)c2ccccc21 | 0 | 0 | 7 | 0 | 10.4 | 7.7 | 0 | 0 | 10 | 8 | inactive | inactive |  | 15.6 (≈ 40.8 µM) | 62.5 (≈ 163 µM) |  |  |  |  | 
5 | CCOC1=C(SCCCCO)C(=O)c2ccccc2C1=O | 0 | 0 | 19.4 | 12 | 25.4 | 14.7 | 14.7 | 8.4 | 10 | 0 | inactive |  | 31.2 (≈ 102 µM) | 15.6 (≈ 50.9 µM) | 31.2 (≈ 102 µM) | 250 (≈ 816 µM) |  |  |  | 
6 | O=C1C(Cl)=C(SCc2ccc(Cl)cc2)C(=O)c2ccccc21 | 0 | 0 | 7 | 0 | 0 | 0 | 14 | 10 | 7 | 0 | inactive | inactive | 500 (≈ 1430 µM) | 15.6 (≈ 44.7 µM) | 15.6 (≈ 44.7 µM) |  |  |  |  | 
7 | NYSTATIN |  |  |  |  |  |  |  |  |  |  |  |  |  |  |  |  |  |  | 19 | 
8 | O=C1C(Cl)=C(SCCCCCCCCCO)C(=O)c2ccccc21 | 0 | 0 | 0 | 0 | 0 | 0 | 0 | 0 | 0 | 0 | inactive | inactive |  | 31.2 (≈ 85 µM) |  |  | inactive | inactive |  | 
9 | O=C1C2=C(SCCSCCSC3=C(SCCSCCS2)C(=O)c2ccccc2C3=O)C(=O)c2ccccc21 | 0 | 0 | 0 | 0 | 0 | 0 | 0 | 0 | 0 | 0 | inactive | inactive |  | 31.2 (≈ 50.6 µM) |  |  | inactive | inactive |  | 
10 | Cc1cc(C)c(CSC2=C(SCc3c(C)cc(C)cc3C)C(=O)c3ccccc3C2=O)c(C)c1 | 0 | 0 | 0 | 0 | 0 | 0 | 0 | 0 | 0 | 0 | inactive | inactive |  | 125 (≈ 257 µM) |  |  | inactive | inactive |  | 
11 | CN[C@H](CC(C)C)C(=O)N[C@H]1C(=O)N[C@@H](CC(N)=O)C(=O)N[C@H]2C(=O)N[C@H]3C(=O)N[C@H](C(=O)N[C@H](C(=O)O)c4cc(O)cc(O)c4-c4cc3ccc4O)[C@H](O)c3ccc(c(Cl)c3)Oc3cc2cc(c3O[C@@H]2O[C@H](CO)[C@@H](O)[C@H](O)[C@H]2O[C@H]2C[C@](C)(N)[C@H](O)[C@H](C)O2)Oc2ccc(cc2Cl)[C@H]1O [VANCOMYCIN] |  | 14 |  | 15 |  | 18 |  |  |  |  |  |  |  |  |  |  |  |  |  | 
12 | O=C1CCSC2=C(SCCC(=O)OCC3(CO1)COC(=O)CCSC1=C(SCCC(=O)OC3)C(=O)c3ccccc3C1=O)C(=O)c1ccccc1C2=O | 0 | 0 | 0 | 0 | 0 | 0 | 0 | 0 | 0 | 0 | inactive | inactive |  | 15.6 (≈ 19.6 µM) |  |  | inactive | inactive |  | 
13 | O=C1C(Sc2ncccn2)=C(Sc2ncccn2)C(=O)c2ccccc21 | 0 | 0 | 9 | 6 | 11.7 | 6.7 | 7 | 6 | 9 | 7 |  |  | 500 (≈ 1320 µM) | 125 (≈ 330 µM) | 500 (≈ 1320 µM) | 62.5 (≈ 165 µM) |  |  |  | 
14 | O=C1C(SCCCCCCCCCO)=C(SCCCCCCCCCO)C(=O)c2ccccc21 | 0 | 0 | 0 | 0 | 0 | 0 | 0 | 0 | 6 | 0 | inactive |  |  |  |  | 250 (≈ 493 µM) |  | inactive |  | inactive
15 | O=C1C(SCc2ccc(Cl)cc2)=C(SCc2ccc(Cl)cc2)C(=O)c2ccccc21 | 0 | 0 | 0 | 0 | 0 | 0 | 7.4 | 0 | 0 | 0 | inactive | inactive | 125 (≈ 265 µM) | 15.6 (≈ 33.1 µM) | 31.2 (≈ 66.2 µM) |  |  |  |  | 
